From ChEMBL document CHEMBL3232963, “Discovery of a potent and selective α3β4 nicotinic acetylcholine receptor antagonist from an α-conotoxin synthetic combinatorial library” (J Med Chem, 2014)
The source made the active and inactive calls. The rule behind the calls is not given here. Bridge positions count the residues as written; N and C are the ends. Square brackets hold non-standard residues; d marks the D form. Peptide text beside a SMILES is read from it. Nle = CCCC[C@H](N)C(=O)O; Nva = CCC[C@H](N)C(=O)O; Abu = CC[C@H](N)C(=O)O

Experiments:
Assay type in all cases: cell-based
[1] = target: T1, Neuronal acetylcholine receptor; alpha3/beta4 (Rattus norvegicus, UniProt P04757+P12392); assay: Antagonist activity at rat alpha3beta4 nAChR expressed in HEK293 cells assessed as inhibition of epibatadine-induced effect after 30 mins by fluorescent membrane potential assay
How it was run: (§1)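 Stably transfected HEK293 lines (KXα3β4R2, KXα3β2R2, KXα4β2R2; rat subunits) grown in DMEM/10% FBS with G-418, plated 24 h before assay. Cells washed with HBSS, peptide added, then membrane potential blue dye, 30 min at 37 °C. Fluorescence (ex 565/em 530 nm) read up to 60 s after epibatidine to 0.1 μM. IC50 from maximal responses across concentrations; n = 4.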

[2] = target: Neuronal acetylcholine receptor; alpha4/beta2 (Rattus norvegicus) (UniProt P09483+P12390); assay: Displacement of [3H]epibatadine from rat alpha4beta2 nAChR expressed in HEK293 cells up to 10 uM after 2 hrs by betaplate counting analysis
How it was run: (§2)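 Membranes from HEK293 cells stably expressing α3β4 or α4β2 nAChR, homogenised in 50 mM Tris pH 7.4 and washed by centrifugation. Incubated 2 h at room temperature with peptide and 0.31 nM [3H]epibatidine; filtered on PEI-soaked glass fibre, counted. Nonspecific binding with 0.1 μM unlabeled epibatidine. Ki by Cheng–Prusoff from IC50.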

[3] = target: T1, Neuronal acetylcholine receptor; alpha3/beta4; assay: Displacement of [3H]epibatadine from rat alpha3beta4 nAChR expressed in HEK293 cells after 2 hrs by betaplate counting analysis; how it was run: as §2
[4] = target: Neuronal acetylcholine receptor; alpha3/beta2 (Rattus norvegicus, UniProt P04757+P12390); assay: Antagonist activity at rat alpha3beta2 nAChR expressed in HEK293 cells assessed as inhibition of epibatadine-induced effect after 30 mins by fluorescent membrane potential assay; how it was run: as §1
[5] = target: Neuronal acetylcholine receptor; alpha4/beta2 (Rattus norvegicus, UniProt P09483+P12390); assay: Antagonist activity at rat alpha4beta2 nAChR expressed in HEK293 cells assessed as inhibition of epibatadine-induced effect after 30 mins by fluorescent membrane potential assay; how it was run: as §1
[6] = target: Neuronal acetylcholine receptor subunit alpha-7 (Homo sapiens) (UniProt P36544); assay: Inhibition of alpha7 nAChR (unknown origin) expressed in Xenopus laevis oocytes assessed as inhibition of acetylcholine-evoked current at 10 uM by voltage clamp technique
[7] = target: Neuronal acetylcholine receptor; alpha3/beta4 (Rattus norvegicus) (UniProt P04757+P12392); assay: Antagonist activity at rat alpha3beta4 nAChR expressed in HEK293 cells assessed as inhibition of epibatadine-induced effect at 10 uM after 30 mins by fluorescent membrane potential assay relative to mecamylamine
How it was run: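 Rat α3β4 nAChR stably expressed in HEK293 cells; crude, SPE-desalted individual peptides tested at 10 μM in HBSS with membrane potential blue dye, 30 min at 37 °C. Fluorescence change read after epibatidine (0.1 μM). Percent inhibition set against 10 μM mecamylamine taken as 100%.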

[8] = target: Neuronal acetylcholine receptor; alpha3/beta2 (Homo sapiens) (UniProt P17787+P32297); assay: Inhibition of alpha3beta2 nAChR (unknown origin) expressed in Xenopus laevis oocytes assessed as inhibition of acetylcholine-evoked current up to 10 uM by voltage clamp technique
[9] = target: T2, Neuronal acetylcholine receptor; alpha3/beta4 (Homo sapiens, UniProt P30926+P32297); assay: Inhibition of alpha3beta4 nAChR (unknown origin) expressed in Xenopus laevis oocytes assessed as inhibition of acetylcholine-evoked current at 10 uM by voltage clamp technique
[10] = species: Homo sapiens; assay: Selectivity for alpha3beta4 nAChR (unknown origin) expressed in Xenopus laevis oocytes over alpha3beta2 nAChR (unknown origin) expressed in Xenopus laevis oocytes
[11] = target: T2, Neuronal acetylcholine receptor; alpha3/beta4; assay: Inhibition of alpha3beta4 nAChR (unknown origin) expressed in Xenopus laevis oocytes assessed as inhibition of acetylcholine-evoked current by voltage clamp technique
How it was run: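 Oocytes expressing α3 chimera/β4 nAChR, voltage-clamped at ~22 °C. Concentrations below 1 μM perfused, with 1 s ACh pulses every 1 min; 1 μM and above given as a 5 min static bath. Lowest concentration tested 10 nM. IC50 from a concentration–response curve with top and bottom fixed at 100 and 0; n = 3–5 oocytes per concentration.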

Chain of Neuronal acetylcholine receptor; alpha4/beta2 (P09483 whole entry): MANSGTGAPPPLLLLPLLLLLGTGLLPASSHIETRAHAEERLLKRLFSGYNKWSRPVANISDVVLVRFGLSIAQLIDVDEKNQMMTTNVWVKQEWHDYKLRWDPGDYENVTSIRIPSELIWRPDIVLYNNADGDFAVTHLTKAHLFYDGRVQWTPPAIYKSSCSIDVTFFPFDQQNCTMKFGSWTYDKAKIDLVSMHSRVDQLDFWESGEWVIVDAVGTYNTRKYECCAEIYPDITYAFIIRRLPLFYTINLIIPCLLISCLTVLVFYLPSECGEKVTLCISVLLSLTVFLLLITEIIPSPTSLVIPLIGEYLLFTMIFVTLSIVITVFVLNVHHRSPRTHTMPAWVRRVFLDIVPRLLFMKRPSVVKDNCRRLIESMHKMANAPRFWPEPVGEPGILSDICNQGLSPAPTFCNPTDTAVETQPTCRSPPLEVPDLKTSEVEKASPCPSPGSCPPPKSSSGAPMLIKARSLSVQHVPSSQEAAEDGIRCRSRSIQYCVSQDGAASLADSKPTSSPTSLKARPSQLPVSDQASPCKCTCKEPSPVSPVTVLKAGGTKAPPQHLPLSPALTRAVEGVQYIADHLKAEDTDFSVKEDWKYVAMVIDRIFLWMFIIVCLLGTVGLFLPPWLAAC
Chain of Neuronal acetylcholine receptor; alpha4/beta2 (P12390 whole entry): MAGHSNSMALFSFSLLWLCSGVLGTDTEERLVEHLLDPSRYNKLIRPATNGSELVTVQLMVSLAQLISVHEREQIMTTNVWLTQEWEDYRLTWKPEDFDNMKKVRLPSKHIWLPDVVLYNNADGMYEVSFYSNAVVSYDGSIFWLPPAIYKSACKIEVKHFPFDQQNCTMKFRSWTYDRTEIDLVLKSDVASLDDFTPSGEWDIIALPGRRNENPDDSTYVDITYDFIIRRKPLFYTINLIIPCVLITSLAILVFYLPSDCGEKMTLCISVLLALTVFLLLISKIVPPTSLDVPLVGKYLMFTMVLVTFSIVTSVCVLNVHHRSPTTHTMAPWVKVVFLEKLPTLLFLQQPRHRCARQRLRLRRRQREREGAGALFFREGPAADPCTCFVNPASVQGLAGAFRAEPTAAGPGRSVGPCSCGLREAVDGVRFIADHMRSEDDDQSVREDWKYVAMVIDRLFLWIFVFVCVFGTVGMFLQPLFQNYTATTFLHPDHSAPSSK
Chain of Neuronal acetylcholine receptor; alpha3/beta2 (P04757 whole entry): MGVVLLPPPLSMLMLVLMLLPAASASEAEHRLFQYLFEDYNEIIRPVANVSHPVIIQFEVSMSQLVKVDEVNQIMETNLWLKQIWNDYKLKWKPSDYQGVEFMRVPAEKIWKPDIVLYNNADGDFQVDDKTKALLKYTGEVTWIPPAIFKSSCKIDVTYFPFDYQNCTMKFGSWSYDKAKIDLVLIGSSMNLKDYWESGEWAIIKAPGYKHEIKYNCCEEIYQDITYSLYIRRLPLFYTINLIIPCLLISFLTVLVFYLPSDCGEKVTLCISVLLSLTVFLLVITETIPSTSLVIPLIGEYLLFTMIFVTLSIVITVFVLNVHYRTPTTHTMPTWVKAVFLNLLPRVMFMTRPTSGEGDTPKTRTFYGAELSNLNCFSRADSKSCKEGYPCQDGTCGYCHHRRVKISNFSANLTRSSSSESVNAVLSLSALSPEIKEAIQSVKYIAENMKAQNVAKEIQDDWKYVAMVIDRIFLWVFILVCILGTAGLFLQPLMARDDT
Chain of Neuronal acetylcholine receptor; alpha3/beta2 (P12390 whole entry): as the sequence (P12390 whole entry) above
T1 sequence (P04757 whole entry): as the sequence (P04757 whole entry) above
T1 sequence (P12392 whole entry): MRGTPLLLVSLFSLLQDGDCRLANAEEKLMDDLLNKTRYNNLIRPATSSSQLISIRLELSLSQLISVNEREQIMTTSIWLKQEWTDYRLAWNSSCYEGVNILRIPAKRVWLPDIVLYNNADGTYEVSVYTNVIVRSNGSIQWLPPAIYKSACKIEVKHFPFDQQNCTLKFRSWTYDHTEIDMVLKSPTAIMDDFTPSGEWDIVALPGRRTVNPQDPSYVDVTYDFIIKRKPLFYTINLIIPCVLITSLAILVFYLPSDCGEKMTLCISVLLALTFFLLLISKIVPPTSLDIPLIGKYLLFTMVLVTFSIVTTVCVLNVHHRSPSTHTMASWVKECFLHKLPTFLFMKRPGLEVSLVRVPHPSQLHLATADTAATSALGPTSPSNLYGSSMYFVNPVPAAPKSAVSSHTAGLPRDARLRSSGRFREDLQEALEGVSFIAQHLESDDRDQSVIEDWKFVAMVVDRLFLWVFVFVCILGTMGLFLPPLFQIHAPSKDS
Chain of Neuronal acetylcholine receptor subunit alpha-7 (Homo sapiens) (P36544 whole entry): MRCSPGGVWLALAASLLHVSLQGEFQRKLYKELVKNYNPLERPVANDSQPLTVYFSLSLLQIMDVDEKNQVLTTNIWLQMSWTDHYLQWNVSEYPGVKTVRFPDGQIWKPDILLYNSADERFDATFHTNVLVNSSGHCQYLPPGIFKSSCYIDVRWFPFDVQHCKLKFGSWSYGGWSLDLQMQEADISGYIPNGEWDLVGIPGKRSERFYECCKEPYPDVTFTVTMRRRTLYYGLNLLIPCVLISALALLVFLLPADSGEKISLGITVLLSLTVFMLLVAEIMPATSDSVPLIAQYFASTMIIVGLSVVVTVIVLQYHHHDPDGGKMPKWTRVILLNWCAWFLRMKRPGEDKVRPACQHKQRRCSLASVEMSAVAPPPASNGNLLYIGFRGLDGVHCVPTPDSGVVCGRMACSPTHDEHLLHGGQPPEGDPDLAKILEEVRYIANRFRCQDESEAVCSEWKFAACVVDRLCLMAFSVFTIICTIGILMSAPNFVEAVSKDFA

Row | Structure (SMILES) | IC50 [1] | Activity [2] | Ki [3] | IC50 [4] | IC50 [5] | inhibition [6] | inhibition [7] | inhibition [8] | inhibition [9] | Selectivity ratio [10] | inhibition [11]
1 | CCCC[C@@H]1NC(=O)[C@H](CO)NC(=O)[C@@H]2CSSC[C@@H](C(=O)O)NC(=O)[C@H](Cc3ccc(O)cc3)NC(=O)[C@H](CCC)NC(=O)[C@H](CC)NC(=O)[C@H](Cc3ccccc3)NC(=O)[C@H](CSSC[C@H](NC(=O)CN)C(=O)N2)NC(=O)[C@H](CC)NC(=O)[C@@H]2CCCN2C1=O (H-GCCS[Nle]P[Abu]CF[Abu][Nva]YC-OH; disulfide 2-8, 3-13) | 320 nM | inactive | 980 nM | > 10 µM | > 10 µM | inactive | 104% | – | – | – | –
2 | CCCC[C@@H]1NC(=O)[C@H](CO)NC(=O)[C@@H]2CSSC[C@@H](C(=O)O)NC(=O)[C@H](Cc3ccc(O)cc3)NC(=O)[C@H](CCC)NC(=O)[C@H](CC)NC(=O)[C@H](Cc3ccccc3)NC(=O)[C@H](CSSC[C@H](NC(=O)CN)C(=O)N2)NC(=O)[C@@H]2CCCN2C(=O)[C@@H]2CCCN2C1=O (H-GCCS[Nle]PPCF[Abu][Nva]YC-OH; disulfide 2-8, 3-13) | 345 nM | inactive | 1110 nM | > 10 µM | > 10 µM | inactive | 96.4% | – | – | – | –
3 | CCC[C@@H]1NC(=O)[C@H](CC)NC(=O)[C@H](Cc2ccccc2)NC(=O)[C@@H]2CSSC[C@H](NC(=O)CN)C(=O)N[C@@H](CSSC[C@@H](C(=O)O)NC(=O)[C@H](Cc3ccc(O)cc3)NC1=O)C(=O)N[C@@H](CO)C(=O)N[C@@H](Cc1cnc[nH]1)C(=O)N1CCC[C@H]1C(=O)N[C@@H](CC)C(=O)N2 (H-GCCSHP[Abu]CF[Abu][Nva]YC-OH; disulfide 2-8, 3-13) | 183 nM | inactive | 270 nM | > 10 µM | > 10 µM | inactive | 109% | inactive | 75% | > 1000 | Dose-dependent effect
4 | CCCC[C@@H]1NC(=O)[C@H](CC)NC(=O)[C@H](Cc2ccccc2)NC(=O)[C@@H]2CSSC[C@H](NC(=O)CN)C(=O)N[C@@H](CSSC[C@@H](C(=O)O)NC(=O)[C@H](Cc3ccc(O)cc3)NC1=O)C(=O)N[C@@H](CO)C(=O)N[C@@H](CCCC)C(=O)N1CCC[C@H]1C(=O)N[C@@H](CC)C(=O)N2 (H-GCCS[Nle]P[Abu]CF[Abu][Nle]YC-OH; disulfide 2-8, 3-13) | 310 nM | – | – | > 10 µM | > 10 µM | – | 106% | – | – | – | –
5 | CCC[C@@H]1NC(=O)[C@H](CC)NC(=O)[C@H]([C@H](C)CC)NC(=O)[C@@H]2CSSC[C@H](NC(=O)CN)C(=O)N[C@@H](CSSC[C@@H](C(=O)O)NC(=O)[C@H](Cc3ccc(O)cc3)NC1=O)C(=O)N[C@@H](CO)C(=O)N[C@@H](Cc1cnc[nH]1)C(=O)N1CCC[C@H]1C(=O)N[C@@H](CC)C(=O)N2 | 1930 nM | – | – | > 10 µM | > 10 µM | – | 84.5% | – | – | – | –
6 | CCCC[C@@H]1NC(=O)[C@H](CC)NC(=O)[C@H](Cc2ccccc2)NC(=O)[C@@H]2CSSC[C@H](NC(=O)CN)C(=O)N[C@@H](CSSC[C@@H](C(=O)O)NC(=O)[C@H](Cc3ccc(O)cc3)NC1=O)C(=O)N[C@@H](CO)C(=O)N[C@@H](CCCC)C(=O)N1CCC[C@H]1C(=O)N1CCC[C@H]1C(=O)N2 (H-GCCS[Nle]PPCF[Abu][Nle]YC-OH; disulfide 2-8, 3-13) | 397 nM | – | – | > 10 µM | > 10 µM | – | 107% | – | – | – | –
7 | CCCC[C@@H]1NC(=O)[C@H](CC)NC(=O)[C@H](Cc2ccccc2)NC(=O)[C@@H]2CSSC[C@H](NC(=O)CN)C(=O)N[C@@H](CSSC[C@@H](C(=O)O)NC(=O)[C@H](Cc3ccc(O)cc3)NC1=O)C(=O)N[C@@H](CO)C(=O)N[C@@H](Cc1cnc[nH]1)C(=O)N1CCC[C@H]1C(=O)N1CCC[C@H]1C(=O)N2 (H-GCCSHPPCF[Abu][Nle]YC-OH; disulfide 2-8, 3-13) | 469 nM | – | – | > 10 µM | > 10 µM | – | 106% | – | – | – | –
8 | CCCC[C@@H]1NC(=O)[C@H](Cc2c[nH]c3ccccc23)NC(=O)[C@H](Cc2ccccc2)NC(=O)[C@@H]2CSSC[C@H](NC(=O)CN)C(=O)N[C@@H](CSSC[C@@H](C(=O)O)NC(=O)[C@H](Cc3ccc(O)cc3)NC1=O)C(=O)N[C@@H](CO)C(=O)N[C@@H](Cc1cnc[nH]1)C(=O)N1CCC[C@H]1C(=O)N[C@@H](CC)C(=O)N2 (H-GCCSHP[Abu]CFW[Nle]YC-OH; disulfide 2-8, 3-13) | 1730 nM | – | – | > 10 µM | > 10 µM | – | 101% | – | – | – | –
9 | CCC[C@@H]1NC(=O)[C@H](CC)NC(=O)[C@H](Cc2ccccc2)NC(=O)[C@@H]2CSSC[C@H](NC(=O)CN)C(=O)N[C@@H](CSSC[C@@H](C(=O)O)NC(=O)[C@H](Cc3ccc(O)cc3)NC1=O)C(=O)N[C@@H](CO)C(=O)N[C@@H](Cc1cnc[nH]1)C(=O)N1CCC[C@H]1C(=O)N1CCC[C@H]1C(=O)N2 (H-GCCSHPPCF[Abu][Nva]YC-OH; disulfide 2-8, 3-13) | 298 nM | inactive | 794 nM | > 10 µM | > 10 µM | 49.8% | 92.6% | – | – | – | –
10 | CCCC[C@@H]1NC(=O)[C@H](CC)NC(=O)[C@H]([C@H](C)CC)NC(=O)[C@@H]2CSSC[C@H](NC(=O)CN)C(=O)N[C@@H](CSSC[C@@H](C(=O)O)NC(=O)[C@H](Cc3ccc(O)cc3)NC1=O)C(=O)N[C@@H](CO)C(=O)N[C@@H](Cc1cnc[nH]1)C(=O)N1CCC[C@H]1C(=O)N[C@@H](CC)C(=O)N2 | 463 nM | – | – | > 10 µM | > 10 µM | – | 110% | – | – | – | –
11 | CCCC[C@@H]1NC(=O)[C@H](CC)NC(=O)[C@H](Cc2ccccc2)NC(=O)[C@@H]2CSSC[C@H](NC(=O)CN)C(=O)N[C@@H](CSSC[C@@H](C(=O)O)NC(=O)[C@H](Cc3ccc(O)cc3)NC1=O)C(=O)N[C@@H](CO)C(=O)N[C@@H](Cc1cnc[nH]1)C(=O)N1CCC[C@H]1C(=O)N[C@@H](CC)C(=O)N2 (H-GCCSHP[Abu]CF[Abu][Nle]YC-OH; disulfide 2-8, 3-13) | 307 nM | – | – | > 10 µM | > 10 µM | – | 110% | – | – | – | –
12 | CCC[C@@H]1NC(=O)[C@H](Cc2c[nH]c3ccccc23)NC(=O)[C@H](Cc2ccccc2)NC(=O)[C@@H]2CSSC[C@H](NC(=O)CN)C(=O)N[C@@H](CSSC[C@@H](C(=O)O)NC(=O)[C@H](Cc3ccc(O)cc3)NC1=O)C(=O)N[C@@H](CO)C(=O)N[C@@H](Cc1cnc[nH]1)C(=O)N1CCC[C@H]1C(=O)N[C@@H](CC)C(=O)N2 (H-GCCSHP[Abu]CFW[Nva]YC-OH; disulfide 2-8, 3-13) | – | – | – | – | – | – | 72.1% | – | – | – | –
13 | CCC[C@@H]1NC(=O)[C@H](Cc2c[nH]c3ccccc23)NC(=O)[C@H]([C@H](C)CC)NC(=O)[C@@H]2CSSC[C@H](NC(=O)CN)C(=O)N[C@@H](CSSC[C@@H](C(=O)O)NC(=O)[C@@H]3CCCN3C1=O)C(=O)N[C@@H](CO)C(=O)N[C@@H](Cc1cnc[nH]1)C(=O)N1CCC[C@H]1C(=O)N1CCC[C@H]1C(=O)N2 | – | – | – | – | – | – | 44.8% | – | – | – | –
14 | CCC[C@@H]1NC(=O)[C@H](Cc2c[nH]c3ccccc23)NC(=O)[C@H]([C@H](C)CC)NC(=O)[C@@H]2CSSC[C@H](NC(=O)CN)C(=O)N[C@@H](CSSC[C@@H](C(=O)O)NC(=O)[C@H](Cc3ccc(O)cc3)NC1=O)C(=O)N[C@@H](CO)C(=O)N[C@@H](Cc1cnc[nH]1)C(=O)N1CCC[C@H]1C(=O)N[C@@H](CC)C(=O)N2 | – | – | – | – | – | – | 47.5% | – | – | – | –
15 | CCCC[C@@H]1NC(=O)[C@H](CO)NC(=O)[C@@H]2CSSC[C@@H](C(=O)O)NC(=O)[C@H](Cc3ccc(O)cc3)NC(=O)[C@H](CCC)NC(=O)[C@H](Cc3c[nH]c4ccccc34)NC(=O)[C@H]([C@H](C)CC)NC(=O)[C@H](CSSC[C@H](NC(=O)CN)C(=O)N2)NC(=O)[C@H](CC)NC(=O)[C@@H]2CCCN2C1=O | – | – | – | – | – | – | 61.9% | – | – | – | –
